Experimental data published in ChEMBL document CHEMBL2146441, “2,6-Disubstituted imidazo[2,1-b][1,3,4]thiadiazoles: search for anticancer agents” (2012).

What was measured:
Type in all cases: functional
HCC 2998 = test: Cytotoxicity against human HCC2998 cells assessed as cell growth at 10^-8 M after 48 hrs by SRB assay; settings: HCC 2998, 48 h, read-out: Activity
Summary of the method: (§1)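 NCI-60 five-dose screen. Cells were grown in RPMI 1640 with 5% FBS and seeded at 5000–40,000 cells/well according to doubling time. They were pre-incubated 24 h at 37 °C in 5% CO₂, and time-zero (Tz) plates were TCA-fixed at drug addition. Five 10-fold dilutions of DMSO stock were applied for 48 h. Read-out was SRB staining, 515 nm absorbance, with percent growth calculated versus Tz and untreated control.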

NCI-H226 = test: Cytotoxicity against human NCI-H226 cells assessed as cell growth at 10^-4 M after 48 hrs by SRB assay; settings: NCI-H226, 48 h, read-out: Activity
BT-549 = test: Cytotoxicity against human BT549 cells assessed as cell growth at 10^-7 M after 48 hrs by SRB assay; settings: BT-549, 48 h, read-out: Activity
Summary of the method: (§2)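 NCI-60 screen: lines kept in RPMI 1640 with 5% FBS, seeded at 5000–40,000 cells/well by doubling time, preincubated 24 h at 37 °C in 5% CO2. Time-zero plates TCA-fixed at drug addition. DMSO stocks diluted in medium, 48 h exposure. Fixation in cold TCA (final 10% adherent, 16% suspension), 0.4% SRB stain, solubilised in 10 mM Tris base, A515. Percent growth computed against control and time-zero.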

MCF7 [1] = test: Cytotoxicity against human MCF7 cells assessed as cell growth at 10^-6 M after 48 hrs by SRB assay; settings: MCF7, 48 h, read-out: Activity
UACC-257 = test: Cytotoxicity against human UACC257 cells assessed as cell growth at 10^-4 M after 48 hrs by SRB assay; settings: UACC-257, 48 h, read-out: Activity
KM12 = test: Cytotoxicity against human KM12 cells assessed as cell growth at 10^-7 M after 48 hrs by SRB assay; settings: KM12, 48 h, read-out: Activity
SF-539 [2] = test: Growth inhibition of human SF539 cells after 48 hrs by SRB assay; settings: SF-539, 48 h
Summary of the method: (§3)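 Adherent NCI-60 lines grown in RPMI 1640 with 5% FBS, seeded at 5000–40,000 cells/well, and preincubated 24 h at 37 °C, 5% CO2. Compound, stocked in DMSO, given either once at 10^-5 M or at five 10-fold dilutions for 48 h. Cells fixed with cold TCA (final 10%), stained with 0.4% SRB, and read at 515 nm. GI50 taken as 50% reduction in net protein increase versus time-zero and control plates.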

IGROV-1 = test: Growth inhibition of human IGROV1 cells after 48 hrs by SRB assay; settings: IGROV-1, 48 h; for CC50: read-out: LC50 (the source's name); summary of the method: as §3
PC-3 [3] = test: Cytotoxicity against human PC3 cells assessed as cell growth at 10^-7 M after 48 hrs by SRB assay; settings: PC-3, 48 h, read-out: Activity
HCT-116 = test: Cytotoxicity against human HCT116 cells assessed as cell growth at 10^-6 M after 48 hrs by SRB assay; settings: HCT-116, 48 h, read-out: Activity; summary of the method: as §1
NCI-H460 = test: Cytotoxicity against human NCI-H460 cells assessed as cell growth at 10^-5 M after 48 hrs by SRB assay; settings: NCI-H460, 48 h, read-out: Activity
MOLT-4 = test: Cytotoxicity against human MOLT4 cells assessed as cell growth at 10^-8 M after 48 hrs by SRB assay; settings: MOLT-4, 48 h, read-out: Activity
SN12C = test: Cytotoxicity against human SN12C cells assessed as cell growth at 10^-5 M after 48 hrs by SRB assay; settings: read-out: Activity
MCF7 [4] = test: Cytotoxicity against human MCF7 cells assessed as cell growth at 10^-7 M after 48 hrs by SRB assay; settings: MCF7, 48 h, read-out: Activity
[5] = Cytotoxicity against human Hs 578T cells assessed as cell growth at 10^-4 M after 48 hrs by SRB assay; settings: read-out: Activity; summary of the method: as §1
CAKI-1 = test: Cytotoxicity against human Caki1 cells assessed as cell growth at 10^-7 M after 48 hrs by SRB assay; settings: CAKI-1, 48 h, read-out: Activity; summary of the method: as §2
SK-OV-3 [6] = test: Cytotoxicity against human SKOV3 cells assessed as cell growth at 10^-7 M after 48 hrs by SRB assay; settings: SK-OV-3, 48 h, read-out: Activity
[7] = Cytotoxicity against human RPMI8266 cells assessed as cell growth at 10^-4 M after 48 hrs by SRB assay; settings: RPMI8266, 48 h, read-out: Activity
SK-OV-3 [8] = test: Cytotoxicity against human SKOV3 cells assessed as cell growth at 10^-6 M after 48 hrs by SRB assay; settings: SK-OV-3, 48 h, read-out: Activity
M14 = test: Cytotoxicity against human M14 cells assessed as cell growth at 10^-8 M after 48 hrs by SRB assay; settings: M14, 48 h, read-out: Activity
MDA-MB-468 = test: Cytotoxicity against human MDA-MB-468 cells assessed as cell growth at 10^-4 M after 48 hrs by SRB assay; settings: MDA-MB-468, 48 h, read-out: Activity
SNB-19 = test: Cytotoxicity against human SNB19 cells assessed as cell growth at 10^-6 M after 48 hrs by SRB assay; settings: SNB-19, 48 h, read-out: Activity
PC-3 [9] = test: Cytotoxicity against human PC3 cells assessed as cell growth at 10^-5 M after 48 hrs by SRB assay; settings: PC-3, 48 h, read-out: Activity
HCT-15 = test: Cytotoxicity against human HCT15 cells assessed as cell growth at 10^-6 M after 48 hrs by SRB assay; settings: HCT-15, 48 h, read-out: Activity; summary of the method: as §1
HOP-62 = test: Cytotoxicity against human HOP62 cells assessed as cell growth at 10^-7 M after 48 hrs by SRB assay; settings: HOP-62, 48 h, read-out: Activity; summary of the method: as §1
RXF 393 [10] = test: Cytotoxicity against human RXF393 cells assessed as cell growth at 10^-5 M after 48 hrs by SRB assay; settings: RXF 393, 48 h, read-out: Activity
SF-539 [11] = test: Cytotoxicity against human SF539 cells assessed as cell growth at 10^-8 M after 48 hrs by SRB assay; settings: SF-539, 48 h, read-out: Activity
T47D = test: Cytotoxicity against human T47D cells assessed as cell growth at 10^-5 M after 48 hrs by SRB assay; settings: read-out: Activity
NCI-H322M = test: Cytotoxicity against human NCI-H322M cells assessed as cell growth at 10^-8 M after 48 hrs by SRB assay; settings: read-out: Activity
RXF 393 [12] = test: Cytotoxicity against human RXF393 cells assessed as cell growth at 10^-4 M after 48 hrs by SRB assay; settings: RXF 393, 48 h, read-out: Activity
OVCAR-4 = test: Cytotoxicity against human OVCAR4 cells assessed as cell growth at 10^-8 M after 48 hrs by SRB assay; settings: OVCAR-4, 48 h, read-out: Activity

Compound	growth at 0.01 µM (HCC 2998)	growth at 100 µM (NCI-H226)	growth at 0.1 µM (BT-549)	growth at 1 µM (MCF7 [1])	growth at 100 µM (UACC-257)	growth at 0.1 µM (KM12)	GI50 (SF-539 [2])	TGI (SF-539 [2])	GI50 (IGROV-1)	TGI (IGROV-1)	CC50 (IGROV-1)	growth at 0.1 µM (PC-3 [3])	growth at 1 µM (HCT-116)	growth at 10 µM (NCI-H460)	growth at 0.01 µM (MOLT-4)	growth at 10 µM (SN12C)	growth at 0.1 µM (MCF7 [4])	growth at 100 µM [5]	growth at 0.1 µM (CAKI-1)	growth at 0.1 µM (SK-OV-3 [6])	further results
COc1ccc(-c2nn3cc(-c4ccc(O)cc4O)nc3s2)cc1	98%	-19%	94%	70%	-5%	96%	1.83 µM	3.47 µM	2.23 µM	37.4 µM	> 100 µM	91%	86%	-6%	100%	7%	89%	-1%	90%	94%	growth at 100 µM [7]: 3%; growth at 1 µM (SK-OV-3 [8]): 85%; growth at 0.01 µM (M14): 96%; growth at 100 µM (MDA-MB-468): -27%; growth at 1 µM (SNB-19): 85%; growth at 10 µM (PC-3 [9]): 14%; growth at 1 µM (HCT-15): 93%; growth at 0.1 µM (HOP-62): 91%; growth at 10 µM (RXF 393 [10]): -83%; growth at 0.01 µM (SF-539 [11]): 105%; growth at 10 µM (T47D): -29%; growth at 0.01 µM (NCI-H322M): 89%; growth at 100 µM (RXF 393 [12]): -63%; growth at 0.01 µM (OVCAR-4): 95%
COc1ccc(-c2nn3cc(-c4cccc(N)c4)nc3s2)cc1	98%	-61%	98%	65%	7%	100%	2.51 µM	7.83 µM	2.65 µM	34.4 µM	> 100 µM	81%	90%	26%	103%	36%	78%	-10%	76%	97%	LC50 (SF-539 [2]): 48 µM; growth at 100 µM [7]: -8%; growth at 1 µM (SK-OV-3 [8]): 87%; growth at 0.01 µM (M14): 101%; growth at 100 µM (MDA-MB-468): -16%; growth at 1 µM (SNB-19): 81%; growth at 10 µM (PC-3 [9]): 10%; growth at 1 µM (HCT-15): 86%; growth at 0.1 µM (HOP-62): 98%; growth at 10 µM (RXF 393 [10]): -31%; growth at 0.01 µM (SF-539 [11]): 101%; growth at 10 µM (T47D): 7%; growth at 0.01 µM (NCI-H322M): 100%; growth at 100 µM (RXF 393 [12]): -90%; growth at 0.01 µM (OVCAR-4): 92%
